MT1-MMP act inh – MT1-MMP (human) activation inhibition. P50281. HT1080 RFP-PRO-GFP cells, GFP/RFP ratio fluorescence, overnight; percent of plate control window, DMSO zero. GFP/RFP ratio change, % at 20 µM. 0.061% of 360,000 active. AID 651647;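 active = GFP/RFP ratio change of at least 30% with cell ATP level not reduced by more than half and red fluorescence within 50% of control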
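system = RFP-PRO-GFP reporter HT1080 cells | dosing = 20 µM single dose, 1% DMSO | timing = overnight cell settling, then overnight compound exposure, 37 °C, 5% CO2 | read-out basis = GFP/RFP fluorescence ratio | controls = DMSO and RFP-L50D-GFP cell wells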
ADAM17 inh – inhibitors of human ADAM17 | recombinant ADAM17, EDANS/DABCYL FRET peptide cleavage | 0.83% of 370,000 active | P78536 | inhibition, % at 6.95 µM;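 active = inhibition above the mean of compounds lying between control limits plus 3 SD, set per campaign, cut at about 8.5% in these data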;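 also: 0% = DMSO-only wells as the low control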
SKN-1 inh – inhibitors of C. elegans SKN-1; C. elegans VP596 Pgst-4::GFP/RFP ratio, acrylamide-induced, 24 h; inhibition, % at 21.8 µM; 0.49% of 360,000 active; AID 624304;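 active = interference check ratio from 0.5 to 1.5 plus GFP to RFP signal ratio inhibition reaching or exceeding a fixed threshold, cut at about 30% in these data, passing the limit was not always enough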
ADAM10 inh – ADAM10 inhibition, QFRET primary screen | inhibition, % at 7 µM | 0.62% of 370,000 active | O14672 | recombinant ADAM10, EDANS/DABCYL FRET peptide cleavage, 3 h;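 active = inhibition above a per-campaign cutoff equal to the mean of compounds falling between control-based bounds plus 3 SD, cut at about 20% in these data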;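 also: 0% = DMSO wells while the 100% control is not disclosed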
Target sequence (O14672 214-748 limits assumed): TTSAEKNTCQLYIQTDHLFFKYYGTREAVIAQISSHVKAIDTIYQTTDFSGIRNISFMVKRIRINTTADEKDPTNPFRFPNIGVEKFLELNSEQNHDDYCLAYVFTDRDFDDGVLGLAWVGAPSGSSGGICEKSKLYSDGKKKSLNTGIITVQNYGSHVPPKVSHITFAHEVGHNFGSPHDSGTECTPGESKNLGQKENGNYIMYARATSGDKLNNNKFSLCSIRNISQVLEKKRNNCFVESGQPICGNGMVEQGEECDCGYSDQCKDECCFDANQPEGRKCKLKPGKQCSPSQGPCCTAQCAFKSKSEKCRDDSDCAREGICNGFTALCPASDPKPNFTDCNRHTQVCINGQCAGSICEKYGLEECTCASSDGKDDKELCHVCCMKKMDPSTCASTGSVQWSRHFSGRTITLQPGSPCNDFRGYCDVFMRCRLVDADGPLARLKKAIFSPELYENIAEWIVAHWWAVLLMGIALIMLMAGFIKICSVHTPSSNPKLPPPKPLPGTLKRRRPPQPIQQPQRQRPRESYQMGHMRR
MPTP inh – blocks calcium-induced mitochondrial swelling. inhibition, % at 10 µM. 1.4% of 360,000 active. isolated mouse mitochondria, Ca2+ swelling absorbance, 30 min;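 active = inhibition of 50% or more, scaled per plate between neutral and stimulator controls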;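 also: 0% = DMSO wells given calcium and 100% = 1 mM EGTA wells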
GRIN3A LBD mod – modulators (binders) of human NR3A ligand-binding domain | NR3A LBD differential scanning fluorimetry, Tm shift; 0% = protein alone, 100% = glycine-bound protein | Tm shift relative to glycine control, % at 25 µM | 2.5% of 340,000 active;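 active = melting temperature shift of at least 10% of the positive control shift, at one fixed dose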
* marks the source's active call; other numbers are inactive results; i = inactive; . = not tested or not shown. In the library only some 4.7% were active in any assay of this set; here they are far more common.

SMILES	MT1-MMP act inh	ADAM17 inh	SKN-1 inh	ADAM10 inh	MPTP inh	GRIN3A LBD mod
O=C(Nc1ccc(S(=O)(=O)Nc2ccccn2)cc1)c1cccc(Br)c1	1	-1	-2	-9	0	-5
COc1ccc(C(=O)O/N=C(\N)c2cccc(C)c2)cc1OC	-2	0	18	18	1	18*
O=C(CCc1nc(-c2ccccc2F)no1)NCCN1CCc2ccccc2C1	3	.	2	.	-2	0
O=C(N/N=C/c1ccc(OC(=O)c2ccccc2)c([N+](=O)[O-])c1)c1ccc(O)cc1	3	2	-16	5	0	26*
CC1(C)Cc2c(cnn2-c2ccccc2)C(NC(=O)CCc2ccc(=O)[nH]n2)C1 (stereo not drawn)	3	-3	-2	-8	-1	13*
CN1C(=O)c2cccc(NCCCN3C(=O)c4ccccc4C3=O)c2C1=O	-43	-5	-7	-15	-2	-2
Oc1cccc(/C=C/c2ccc3cccc(O)c3n2)c1	3	2	46*	10	-2	20*
O=C(O)C1CC=CCC1C(=O)NNS(=O)(=O)c1ccccc1 (stereo not drawn)	-2	1	-10	-7	-1	1
NC(=O)CCCn1c(C(=O)c2ccc(Cl)cc2)c2ccc(C(F)(F)F)cc2[n+]1[O-]	4	-3	-13	-2	-1	3
COc1ccc(C(=O)NC2CCC(O)CC2)cc1S(=O)(=O)NCc1ccc(Cl)cc1 (stereo not drawn)	16	-2	-27	-14	0	0
Oc1ccc(C=NNc2nc3ccccc3s2)c(O)c1	-3	-5	18	-26	2	38*
COc1ccc(C=NNc2ccc(S(=O)(=O)Nc3ccccc3C(=O)O)cc2[N+](=O)[O-])c(OC)c1	27	.	7	.	41	457*
Oc1ccc(C=NNC(=S)Nc2ccc(F)cc2)c(O)c1	1	-3	2	-30	2	27*
O=C(CCCOc1ccc(Cl)cc1Cl)N/N=C/c1ccccc1	-1	4	8	8	3	2
CC(C)c1cc(CNC(=O)CCc2nnc(CCCCc3ccccc3)o2)on1	2	-1	-7	-2	5	-1
CC(C)NC(=O)c1cc2c(=O)n3ccccc3nc2s1	2	i	9	i	0	1
CCOc1ccc2nc(NC(=S)N(C)C)sc2c1	14	-1	3	1	6	30*
CCOC(=O)C1(CCOc2ccccc2)CCN(S(=O)(=O)N(C)C)CC1	4	-1	-8	6	0	0
Clc1cccc(Nc2ncnc3c2cnn3-c2ccccc2)c1	-6	-1	14	-24	3	-2
COc1ccccc1N=Nc1c(O)[nH]c2ccc(Br)cc12	-41	5	50*	-5	2	-1
Cc1ccc(C(=O)/C=C/c2cn(CN3CCN(C)CC3)c3ccccc23)cc1	-2	-20	18	-34	2	38*
CCc1ccc(O)c(-c2cc(C(=O)Nc3cccnc3)[nH]n2)c1	3	0	-7	6	13	20*
CNc1ccccc1C(C)(C)c1cc(C)[nH]n1	7	3	0	1	1	0
COc1ccccc1CC(=O)Nc1nc(-c2ccc(F)c(F)c2)cs1	-8	6	6	9	2	-5
CS(=O)(=O)N1CCc2cc(C(=O)Nc3cccc([N+](=O)[O-])c3)ccc21	3	-5	8	-6	-1	31*
COc1ccc(/C=C/C(=O)Nc2nc(C)c(C(=O)N(C)C)s2)cc1	-4	-2	-2	-15	0	-3
Cc1ccnc(NC(=O)c2cccc(OC(F)F)c2)n1	-1	-2	6	-13	0	1
O=C(Nc1ccc(-c2cn3ccccc3n2)cc1)c1ccc(Cl)cc1	7	-13	4	-31	2	14*
